Test [1] relates to Streptococcus pyogenes. Nature of the test: Inhibition of Streptococcus pyogenes Cas9 at 500 microM by Cas9 cleavage assay. In a few lines: (§1)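 Recombinant SpyCas9 (5 nM) preincubated with compound in DMSO (final 5% v/v) for 15 min at 37 °C in PBS + 10 mM MgCl2 + 0.02% Triton X-100. Then 6 nM preformed crRNA/tracrRNA gRNA for 5 min, then 1 nM PCR-amplified target DNA for 30 min. Quenched with proteinase K, run on a 1% agarose gel, bands quantified by densitometry. Run in triplicate; IC50 from a four-parameter logistic fit.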

Test [2] deals with Streptococcus pyogenes. Kind of test: Inhibition of Streptococcus pyogenes Cas9 assessed as inhibition of Csp9:gRNA complex formation at 200 to 500 uM. The note with it: dose 200-500 µM.
A short description of test [3]: Inhibition of Streptococcus pyogenes Cas9 by Cas9 cleavage assay. The method, boiled down: as §1
The subject of test [4] is Streptococcus pyogenes. Kind of test: Binding affinity to Streptococcus pyogenes Cas9 by 1D 1H-NMR-WaterLOGSY spectrum analysis. The method, boiled down:
(§2)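 NMR ligand-binding on apo-SpyCas9 with standard pulse sequences. For WaterLOGSY, bound ligands give signals of opposite (negative) phase to non-binders. Alanine is added to the cocktail at the ligand concentration as a phasing reference.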

In test [5] the test system is Streptococcus pyogenes. Kind of test: Inhibition of Streptococcus pyogenes Cas9 assessed as inhibition of Csp9:gRNA complex formation.
Test [6] concerns Streptococcus pyogenes. Nature of the test: Binding affinity to Streptococcus pyogenes Cas9 by 1H-19F-(CPMG)-NMR analysis. The method, boiled down:
as §2

Test [7] relates to Streptococcus pyogenes. Kind of test: Inhibition of Streptococcus pyogenes Cas9 assessed as inhibition of Csp9:gRNA complex formation at 200 uM by EMSA assay. The method, boiled down: (§3)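 EMSA in PBS + 10 mM MgCl2 + 0.02% Triton X-100. Compound incubated with 200 nM apo-SpyCas9 for 5 min at 37 °C, then 200 nM Atto550-labelled crRNA/tracrRNA gRNA added for 15 min. Complexes resolved on a 6% TBE gel and visualised by fluorescence.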
(In general: A gel shift assay detects complexes by their altered migration in electrophoresis.)

Test [8] relates to Streptococcus pyogenes. Nature of the test: Inhibition of Streptococcus pyogenes apo-Cas9 assessed as inhibition of Csp9:gRNA complex formation at 10 to 200 uM by EMSA assay. Conditions: dose 10-200 µM. In a few lines: as §3
Test [9] concerns Streptococcus pyogenes. Kind of test: Inhibition of Streptococcus pyogenes Cas9 at 200 microM by Cas9 cleavage assay. The method, boiled down:
as §1

Structures are written as SMILES. Active and inactive are the calls of the source. The rule behind the calls is not given here.

These results are taken from ChEMBL document CHEMBL5046274, “Identification and Optimization of Novel Small-Molecule Cas9 Inhibitors by Cell-Based High-Throughput Screening” (J Med Chem, 2022).

The IC50 is the point on the concentration scale where inhibition reaches its midpoint. Lower therefore signals inhibition by little substance.

Regarding `Cc1cc(NS(=O)(=O)c2cc(-c3nc(C)c(C(=O)N4CCC(C)CC4)s3)n(C)c2C)no1`, the result in the test with Streptococcus pyogenes [1] was Active. For the same compound, the inhibition result in the test with Streptococcus pyogenes [2] is “Active”. The compound further returned an IC50 in test [3] of 246 µM. In [3], `Cc1cc(NS(=O)(=O)c2ccc(-c3ccccc3)cc2)no1` had an IC50 of 189 µM. Turning to `Oc1c(C(c2ccccn2)N2CCC(Cc3ccccc3)CC2)cc(Cl)c2cccnc12` (configuration not stated), the result in the test on Streptococcus pyogenes [1] was Active. Turning to `Cc1cc(NS(=O)(=O)c2cc(-c3ccc(Cl)c(Cl)c3)cc(C(F)(F)F)c2)no1`, the outcome in the test on Streptococcus pyogenes [4] and in the test with Streptococcus pyogenes [6] was Active. Also, the inhibition entry with Streptococcus pyogenes [5], with Streptococcus pyogenes [7] and in the test with Streptococcus pyogenes [8] was “Active” in each case. In test [3], this compound displayed an IC50 of 7.02 µM. With `Cc1cc(NS(=O)(=O)c2ccc(-c3cccc(C(=O)N4CCC(C)CC4)c3)cc2)no1`, the IC50 in [3] came out at 223 µM. Still for that read-out and setting: the result for `CC1CCN(C(=O)c2cccc(-c3ccccc3)c2)CC1` reads 28 µM; that for `Cc1cc(NS(=O)(=O)c2cccc(-c3ccc(Cl)c(Cl)c3)c2)no1`, 14 µM. For `Cc1ccnc(NS(=O)(=O)c2cc(-c3nc(C)c(C(=O)N4CCC(C)CC4)s3)n(C)c2C)c1`, the result in the test with Streptococcus pyogenes [9] was inactive. On to `CC1CCN(C(=O)c2cccc(-c3ccc(C(F)(F)F)cc3)c2)CC1`, for which 28 µM corresponded to half-maximal inhibition in [3] (IC50).

Consider `Cc1cc(NS(=O)(=O)c2cccc(-c3ccccc3)c2)no1`, for which, in [3], 129 µM corresponded to half-maximal inhibition (IC50).
